Experiments:
MCF7 = test: Antitumor activity against human MCF7 cells after 48 hrs by MTS assay; format: functional; conditions: MCF7, 48 h
Procedure, shortened: (§1)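 Cells grown in RPMI 1640 (K562) or MEM with Earle's salts (HT-29, CaCo-2, MCF-7) plus 10% FBS, 37 °C, 5% CO2; adherent lines trypsinized to single-cell suspension. Log-phase cells plated at about 5000 cells/mL, acclimatized 24 h, then exposed to serial dilutions in triplicate, up to 250 µM, for 48 h. MTS/PMS added 3 h; absorbance 490 nm; GI50 from growth inhibition.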

Caco-2 = test: Antitumor activity against human CaCo2 cells after 48 hrs by MTS assay; format: functional; conditions: Caco-2, 48 h; procedure, shortened: as §1
K562 [1] = test: Antitumor activity against human K562 cells after 48 hrs by MTS assay; format: functional; conditions: K562, 48 h; procedure, shortened: as §1
HT-29 = test: Antitumor activity against human HT29 cells after 48 hrs by MTS assay; format: functional; conditions: HT-29, 48 h; procedure, shortened: as §1
Adenosine receptor A3 = target: T1, Adenosine receptor A3 (Homo sapiens, UniProt P0DMS8); test: Inhibition of human adenosine A3 receptor
T1 sequence (P0DMS8 whole entry): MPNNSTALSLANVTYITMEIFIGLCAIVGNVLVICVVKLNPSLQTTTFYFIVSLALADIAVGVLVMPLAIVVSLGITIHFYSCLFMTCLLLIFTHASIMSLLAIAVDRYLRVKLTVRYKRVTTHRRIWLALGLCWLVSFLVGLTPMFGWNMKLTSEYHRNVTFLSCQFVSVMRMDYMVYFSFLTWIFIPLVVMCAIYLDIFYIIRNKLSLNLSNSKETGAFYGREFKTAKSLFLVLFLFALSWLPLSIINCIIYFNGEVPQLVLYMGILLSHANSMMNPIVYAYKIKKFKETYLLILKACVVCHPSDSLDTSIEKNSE

HL-60 [2] = test: Decrease in intracellular dATP pool in human HL60 cells at 2.5 uM after 24 hrs relative to control; format: functional; parameters: scale not given: the % may be the effect or the level left
Procedure, shortened: (§2)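 HL-60 cells in log phase (0.5 × 10^6 per ml) incubated 24 h with drug at 2.5, 5 or 10 µM. dNTPs extracted from 5 × 10^7 cells by trichloroacetic acid lysis, Freon/tri-n-octylamine neutralization, periodate oxidation with methylamine (37 °C, 30 min). Quantified by SAX HPLC in ammonium phosphate pH 3.4 with 2% acetonitrile, UV 280/260 nm; expressed versus untreated control.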

HL-60 [3] = test: Decrease in intracellular dATP pool in human HL60 cells at 10 uM after 24 hrs relative to control; format: functional; parameters: scale not given: the % may be the effect or the level left; procedure, shortened: as §2
HL-60 [4] = test: Decrease in intracellular dATP pool in human HL60 cells at 5 uM after 24 hrs relative to control; format: functional; parameters: scale not given: the % may be the effect or the level left; procedure, shortened: as §2
HL-60 [5] = test: Decrease in intracellular dCTP pool in human HL60 cells at 40 nM relative to control; format: functional; parameters: scale not given: the % may be the effect or the level left
HL-60 [6] = test: Decrease in intracellular dATP pool in human HL60 cells at 40 nM relative to control; parameters: scale not given: the % may be the effect or the level left
K562 [7] = test: Growth inhibition of 1 uM 1,4-dihydro-2-methyl-6-phenyl-4-(phenylethyl)-3,5-pyridine-dicarboxylic acid 3-ethyl-5-[(3-nitrophenyl) methyl] ester pretreated human K562 cells after 48 hrs by MTS assay; format: functional
K562 [8] = test: Growth inhibition of 0.1 uM 1,4-dihydro-2-methyl-6-phenyl-4-(phenylethyl)-3,5-pyridine-dicarboxylic acid 3-ethyl-5-[(3-nitrophenyl) methyl] ester pretreated human K562 cells after 48 hrs by MTS assay; format: functional
K562 [9] = test: Growth inhibition of 1 uM 1,4-dihydro-2-methyl-6-phenyl-4-(phenylethyl)-3,5-pyridine-dicarboxylic acid 3-ethyl-5-[(3-nitrophenyl) methyl] ester pretreated human K562 cells after 72 hrs by MTS assay; format: functional
K562 [10] = test: Growth inhibition of 0.1 uM 1,4-dihydro-2-methyl-6-phenyl-4-(phenylethyl)-3,5-pyridine-dicarboxylic acid 3-ethyl-5-[(3-nitrophenyl) methyl] ester pretreated human K562 cells after 72 hrs by MTS assay; format: functional

| GI50 (MCF7) | GI50 (Caco-2) | GI50 (K562 [1]) | GI50 (HT-29) | SMILES | also measured |
| --- | --- | --- | --- | --- | --- |
| > 250 µM | > 250 µM | > 250 µM | > 250 µM | OC[C@H]1O[C@@H](n2cnc3c(NC4CCCC4)nc(Cl)nc32)[C@H](O)[C@@H]1O | – |
| 51.5 µM | 3.3 µM | 3.1 µM | 53.4 µM | OC[C@H]1O[C@@H](n2cnc3c(NCc4cccs4)ncnc32)[C@H](O)[C@@H]1O | Ki (Adenosine receptor A3): 0.06 µM |
| > 250 µM | > 250 µM | > 250 µM | > 250 µM | OC[C@H]1O[C@@H](n2cnc3c(NC4CCCCC4)ncnc32)[C@H](O)[C@@H]1O | – |
| 200 µM | > 250 µM | 83 µM | 106 µM | C[C@@]1(O)[C@@H](CO)O[C@@H](n2cnc3c(NC4CCCCCC4)ncnc32)[C@@H]1O | – |
| 207 µM | 246 µM | 98 µM | 137 µM | C[C@@]1(O)[C@@H](CO)O[C@@H](n2cnc3c(Nc4ccccc4)ncnc32)[C@@H]1O | – |
| > 250 µM | > 250 µM | > 250 µM | > 250 µM | C[C@@]1(O)[C@@H](CO)O[C@@H](n2cnc3c(NCc4ccccc4)ncnc32)[C@@H]1O | – |
| > 250 µM | > 250 µM | > 250 µM | > 250 µM | C[C@@]1(O)[C@@H](CO)O[C@@H](n2cnc3c(Nc4cc[nH]n4)ncnc32)[C@@H]1O | – |
| > 250 µM | > 250 µM | > 250 µM | > 250 µM | C[C@@]1(O)[C@@H](CO)O[C@@H](n2cnc3c(NCc4cccs4)ncnc32)[C@@H]1O | – |
| 22.4 µM | 23.2 µM | 9.4 µM | 26.1 µM | C[C@@]1(O)[C@@H](CO)O[C@@H](n2cnc3c(N)ncnc32)[C@@H]1O | – |
| > 250 µM | > 250 µM | 73 µM | > 250 µM | C[C@@]1(O)[C@@H](CO)O[C@@H](n2cnc3c(NC4CC4)ncnc32)[C@@H]1O | – |
| > 250 µM | > 250 µM | 246 µM | > 250 µM | C[C@@]1(O)[C@@H](CO)O[C@@H](n2cnc3c(NC4CCC4)ncnc32)[C@@H]1O | – |
| > 250 µM | > 250 µM | 145 µM | > 250 µM | C[C@@]1(O)[C@@H](CO)O[C@@H](n2cnc3c(NC4CCCC4)ncnc32)[C@@H]1O | – |
| > 250 µM | > 250 µM | > 250 µM | > 250 µM | C[C@@]1(O)[C@@H](CO)O[C@@H](n2cnc3c(NC4CCCC4)nc(Cl)nc32)[C@@H]1O | – |
| > 250 µM | > 250 µM | > 250 µM | > 250 µM | C[C@@]1(O)[C@@H](CO)O[C@@H](n2cnc3c(NCc4ccco4)ncnc32)[C@@H]1O | – |
| > 250 µM | 223 µM | 50 µM | > 250 µM | C[C@@]1(O)[C@@H](CO)O[C@@H](n2cnc3c(NC4CCCCC4)ncnc32)[C@@H]1O | – |
| > 100 µM | > 100 µM | 16 µM | > 100 µM | C[C@@]1(O)[C@H](O)[C@@H](CO)O[C@H]1n1cnc2c(N)ncnc21 | – |
| 56 µM | 56 µM | 32.5 µM | 65.8 µM | C[C@@]1(O)[C@@H](CO)O[C@@H](n2cnc3c(N[C@@H]4C[C@@H]5CC[C@@H]4C5)ncnc32)[C@@H]1O (racemic) | Activity (HL-60 [2]): 65%; Activity (HL-60 [3]): 10%; Activity (HL-60 [4]): 28% |
| > 250 µM | > 250 µM | 116 µM | > 250 µM | OC[C@H]1O[C@@H](n2cnc3c(N[C@@H]4C[C@@H]5CC[C@@H]4C5)ncnc32)[C@H](O)[C@@H]1O (racemic) | – |
| 0.01 µM | 0.18 µM | 0.32 µM | 0.03 µM | Nc1ccn([C@@H]2O[C@H](CO)[C@@H](O)C2(F)F)c(=O)n1 [GEMCITABINE] | Activity (HL-60 [5]): 6.1%; Activity (HL-60 [6]): 13.9% |
| 45.6 µM | 45.6 µM | 3.3 µM | 60.2 µM | OC[C@H]1O[C@@H](n2cnc3c(NCc4ccco4)ncnc32)[C@H](O)[C@@H]1O [KINETIN RIBOSIDE] | Ki (Adenosine receptor A3): 0.022 µM |
| 61 µM | 7.4 µM | 4.6 µM | 22.3 µM | OC[C@H]1O[C@@H](n2cnc3c(NCc4ccccc4)ncnc32)[C@H](O)[C@@H]1O [N6-BENZYLADENOSINE] | Ki (Adenosine receptor A3): 0.0413 µM; GI50 (K562 [7]): 4.17 µM; GI50 (K562 [8]): 3.91 µM; GI50 (K562 [9]): 2.92 µM; GI50 (K562 [10]): 2.92 µM |
| > 250 µM | > 250 µM | > 250 µM | > 250 µM | OC[C@H]1O[C@@H](n2cnc3c(NC4CCCC4)ncnc32)[C@H](O)[C@@H]1O [N6-CYCLOPENTYLADENOSINE] | – |
| > 250 µM | > 250 µM | > 250 µM | > 250 µM | OC[C@H]1O[C@@H](n2cnc3c(Nc4ccccc4)ncnc32)[C@H](O)[C@@H]1O [N6-PHENYLADENOSINE] | – |
